In data set [1] the target is Human immunodeficiency virus type 1 integrase (Human immunodeficiency virus 1, UniProt Q7ZJM1). As to the kind of experiment: Inhibition of HIV1 integrase strand transfer activity.
In data set [2] the test system is Human immunodeficiency virus 1. The experiment in a line: Antiviral activity against HIV1 3B infected in human MT4 cells assessed as inhibition of viral replication after 5 days by MTT assay. Format: functional, organism-based. As to conditions: Human immunodeficiency virus 1, 3B, MT4, 120 h. In outline:
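MT-4 human T lymphoid cells at 1 × 10^5 cells/mL in RPMI 1640 with 10% FBS, penicillin and streptomycin; infected with strain IIIb at multiplicity 0.01, compounds added, 37 °C for 5 days. Viability read by MTT (7.5 mg/mL solution), formazan dissolved in acidic isopropanol with 4% Triton-X, absorbance at 595 nm.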

Data set [3] in a line: Cytotoxicity against human MT4 cells after 5 days by MTT assay. The class given is cell-based. Summed up: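 Uninfected MT-4 cells at 1 × 10^5 cells/mL in RPMI 1640 with 10% FBS, penicillin and streptomycin, exposed to compounds at 37 °C for 5 days. Viability by MTT (7.5 mg/mL solution); formazan taken up in acidic isopropanol containing 4% Triton-X, read at 595 nm.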
(Tetrazolium dyes change colour on reduction, which living cells bring about.)

Data set [4] is described as follows: Selectivity index, ratio of CC50 for human MT4 cells to EC50 for HIV1 3B. The class given is toxicity, cell-based. In outline: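 For EC50, cells were infected with HIV-1 IIIb at multiplicity 0.01 before compound was added; for CC50, cells were uninfected. Viability was read by MTT reduction, with formazan dissolved in acidic isopropanol/4% Triton-X and absorbance at 595 nm.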

Each structure is given as a SMILES string. pEC50, pIC50: −log10 of the molar value.

Usually pIC50 stands for the IC50 on a negative log10 scale, so that one unit is a factor of ten. A high value points to a low IC50. A word on the pEC50: it is the negative decadic logarithm of the EC50, by convention in mol/L. A word on the CC50: it is the concentration at which the toxic effect on the cells reaches its halfway point. A high value points to lower toxicity to the cells.

Sequence of Human immunodeficiency virus type 1 integrase (Q7ZJM1 whole entry): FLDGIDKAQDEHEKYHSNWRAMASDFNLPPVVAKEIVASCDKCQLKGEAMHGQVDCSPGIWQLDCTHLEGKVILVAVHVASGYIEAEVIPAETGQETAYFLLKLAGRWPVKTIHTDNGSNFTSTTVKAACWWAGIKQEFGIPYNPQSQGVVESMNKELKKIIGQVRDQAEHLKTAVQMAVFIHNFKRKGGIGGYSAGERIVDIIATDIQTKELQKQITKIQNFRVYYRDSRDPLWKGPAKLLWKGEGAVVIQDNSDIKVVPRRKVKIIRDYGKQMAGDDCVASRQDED

With `COc1cc2c(cc1Cc1cccc(Cl)c1F)c(=O)c(C(=O)O)cn2[C@H](CO)C(C)(C)C`, in data set [1], the pIC50 is 8.24. The pEC50 in data set [2] is 9.22. Further, the CC50 at 120 h in data set [3] was found to be 3400 nM. Moreover, the selectivity ratio in data set [4] is more than 4000.

Values taken from ChEMBL document CHEMBL1158495, “Quinolone carboxylic acids as a novel monoketo acid class of human immunodeficiency virus type 1 integrase inhibitors” (J Med Chem, 2009).
